This excerpt belongs to a sample that is enriched for hits.
UPR CHOP act = activators of apoptotic arm of unfolded protein response (CHOP). activation, % at 10 µM. CHO-CHOP luciferase reporter, UPR activation, luminescence; percent of tunicamycin response over DMSO baseline. actives 0.34% (n = 330,000);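 active = at 10 µM dose, activation of 40% or more, normalized to positive control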;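 note: 100% = tunicamycin at 10 µg/mL and 0% = DMSO alone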
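System: CHO-CHOP luciferase reporter cell line | Buffer or medium: F12 medium containing 10% fetal bovine serum | Doses: One dose, 10 µM in 0.5% DMSO | Times: 6 h compound exposure at 37 °C after overnight seeding | Signal: Luciferase luminescence | Read-out: % activation vs tunicamycin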
697 NFkB inh = inhibitors of the PMA/ionomycin-induced NF-kB reporter in 697 B cells. 697 B-cell NF-kB luciferase reporter, 16 h. actives 0.33% (n = 330,000). inhibition, % at 4 µM; in the data active = inhibition above about 35%
Jurkat NFkB inh = lowers PMA/ionomycin-induced NF-kB signal in Jurkat cells; actives 0.53% (n = 330,000); PMA/ionomycin-induced NF-kB luciferase reporter, luminescence; inhibition, % at 4 µM; in the data active = inhibition above about 50%
UPR XBP1 act = activators of adaptive arm of unfolded protein response (XBP1); CHO-XBP1 luciferase reporter, IRE1-XBP1 UPR activation, luminescence; percent of tunicamycin response, DMSO as zero; activation, % at 20 µM; actives 0.33% (n = 330,000); AID 463104;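 active = versus positive control, 20 µM dose yields 30% or more activation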;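 note: 100% = tunicamycin at 10 µg/mL and 0% = DMSO only wells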
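Material: IRE1-XBP1 luciferase reporter CHO line / Quantity: one thousand reporter cells per well / Buffer or medium: F12 with 10% serum / Compound: 20 µM single concentration, DMSO 1% / Times: 6 h treatment, 37 °C / Detection: Steady-Glo luciferase glow luminescence, 10 min after reagent addition / Benchmarks: tunicamycin high, DMSO low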
CHOP inhibitor = inhibitors of CHOP induction in ER stress response; CHO-K1 CHOP-promoter luciferase, tunicamycin-induced, 15-18 h; inhibition, % at 10 µM; actives 3.8% (n = 220,000); AID 2732;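 active = compounds that reduced the stress-induced luciferase reporter signal by more than about 70% of percent inhibition, limit read from the data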;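 note: 0% = tunicamycin plus vehicle and 100% = wells without tunicamycin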
Numbers without * were called inactive; . = no result shown.

SMILES	UPR CHOP act	697 NFkB inh	Jurkat NFkB inh	UPR XBP1 act	CHOP inhibitor
COc1ccccc1-c1nn2c(=O)cc(C)nc2s1	4.5	-15.1	-42.2	3.8	-24.7
S=C(NCCCc1ccccc1)Nc1ccc(Cl)cc1	1.3	-10.8	3.7	1.9	76.7*
Brc1ccc2ncnc(NCc3ccccc3)c2c1	0.4	-20.3	35.5	-1.2	86.6*
NC(=O)CC(NC(=O)Cc1ccc(Br)cc1)c1ccc(NCc2ccc(F)cc2)c([N+](=O)[O-])c1 (stereo not given)	0.6	-5.0	-7.3	-2.1	93.4*
CCOP(=O)(OCC)c1nc(/C=C/c2ccccc2)oc1NCc1ccc(OC)cc1	-1.1	-9.1	-5.7	-0.8	76.5*
Cc1ccccc1-c1nc(S(=O)(=O)c2ccc(Cl)cc2)c(NCCN2CCOCC2)o1	-0.3	16.0	1.6	-2.1	89.9*
CCOC(=O)C1(Cc2cccc(Cl)c2)CCCN(C(=O)c2c(CC)noc2C)C1 (stereo not given)	0.3	-66.2	-30.9	-0.1	.
Cc1ccc(-c2cc3ccccc3nc2N2CCOCC2)cc1	-1.4	-11.2	7.4	-4.2	72.1*
c1ccc(Nc2nc(-c3ccccn3)cs2)cc1	4.1	-197.3	-130.5	1.1	-98.8
COC(=O)c1sccc1NC(=S)N1CC(C)CC(C)C1 (stereo not given)	.	.	.	.	92.9*
OCC1(Cc2ccccc2)CCN(Cc2cnc(-c3ccc(Cl)cc3)nc2)CC1	0.9	-20.0	19.7	0.2	73.1*
Cn1c(SCC(=O)NCc2ccc3c(c2)OCO3)nc2scc(-c3cccs3)c2c1=O	0.5	-11.3	-6.8	0.7	17.8
COc1cccc(-n2cnc3c(sc4nc(N5CCOCC5)c5c(c43)CCCC5)c2=O)c1	2.3	20.9	14.8	4.1	-8.7
COc1ccc(N=Cc2cc3c(cc2O)OC(N)=C(C#N)C3c2ccccc2)cc1 (stereo not given)	2.6	15.3	1.3	-0.7	80.3*
Cc1ccccc1OCc1nc2ccccc2c(=O)n1/N=C/c1cn[nH]c1-c1ccccc1	4.2	-46.1	-17.6	2.8	85.3*
COc1cc(OC)cc(C(=O)Nc2ccc(Nc3ccccc3)cc2)c1	3.6	-46.2	-15.2	-3.8	.
Cc1ccc(NC(=O)CN(C)C(=O)c2cc3ccccc3o2)cc1	-1.2	-1.2	4.7	-1.6	18.8
CCn1c(O)c(/C=C2\C=Nc3ccccc32)sc1=Nc1ccccc1	1.5	-17.1	40.9	9.3	78.7*
CCN(CC)c1nc(C)c2c(c1C#N)CC(C)(C)OC2	0.6	-14.1	2.8	-4.6	74.1*
Cc1nc(NC(=O)CCc2ccccc2)ccc1Br	3.5	-37.1	-43.8	1.7	79.9*
CCOc1ccc(N(CC(=O)Nc2ccc(F)c(F)c2)S(=O)(=O)c2c(C)noc2C)cc1	1.1	16.6	7.7	-2.2	89.7*
CCC(C)(C)NC(=O)C(c1ccc(OC)cc1)N(C(=O)CCC(=O)Nc1cc(C)on1)c1ccc(F)cc1 (stereo not given)	-1.4	12.8	-3.3	-0.5	.
Cc1cccc(NC2=C(Cl)C(=O)OC2NC(=O)c2ccccc2)c1 (stereo not given)	0.7	11.4	14.3	0.5	-29.0
O=C(COC(=O)CC12CC3CC(CC(Br)(C3)C1)C2)NC(=O)NCc1ccco1	-1.8	-14.5	0.8	-2.8	70.8*
Cc1cc(C(=O)N/N=C/c2cc(Br)ccc2OC(=O)c2ccc(Br)cc2)n[nH]1	4.4	-12.9	18.8	7.8	67.3
SMILES	UPR CHOP act	697 NFkB inh	Jurkat NFkB inh	UPR XBP1 act	CHOP inhibitor
Cc1sc(NC(=O)c2sc3nc4c(C)cccc4cc3c2N)c(C#N)c1C	0.9	-0.5	-7.1	0.5	64.9
O=C1NN=C(c2ccc(Br)cc2)CC1c1ccc(Cl)cc1 (stereo not given)	0.6	9.3	1.5	-0.1	91.2*
COc1ccc(C(=O)NCc2nnc(SCC(=O)Nc3nc4ccc(C)cc4s3)o2)cc1OC	2.0	-43.8	-17.4	0.2	48.1
CN(C)c1nc(N/N=C/c2c[nH]c3ccccc23)nc(N2CCOCC2)n1	4.1	34.3	9.7	-0.5	-30.0
CC(C)CC(c1nnnn1C1CCCC1)N1CCC(C(N)=O)CC1 (stereo not given)	-1.7	-14.1	-20.1	-3.3	9.2
COc1ccc(CC(=O)Nc2cccc(-c3nnc(-c4ccc(C)cc4)o3)c2)cc1OC	-5.0	2.8	44.9	-3.1	76.1*
CC(C)(C)c1ccc(-c2nc(N)nc(N)n2)cc1	6.6	-17.7	-18.0	2.9	2.3
CSC(=S)NCc1cccnc1	-2.7	23.6	-1.2	-0.2	-7.7
CCOC(=O)C1=C(C)N=C2c3ccccc3C(=O)C2C1c1ccc(Cl)cc1 (stereo not given)	1.3	-8.8	-12.0	25.2	87.9*
O=C(O)c1cc(N/N=C/c2cccs2)ccc1Cl	-1.2	-23.3	-14.1	-3.0	-5.8
Cc1[nH]n(C(N)=S)c(=O)c1N=Nc1cccc([N+](=O)[O-])c1C	4.3	-120.1	-29.8	-1.8	.
CN1CCN(S(=O)(=O)c2ccc(C#N)cc2)C(c2ccccc2)C1 (stereo not given)	-1.4	14.4	11.5	-1.4	.
CNc1nc2cc([N+](=O)[O-])c([N+](=O)[O-])cc2nc1NC	.	.	.	.	75.4*
COc1cc(CC(=O)OCC(=O)NCC(C)C)cc(OC)c1OC	1.0	-0.2	-5.2	-2.2	-4.1
CCOc1ccccc1C(=O)Oc1cc(C)[nH]c(=O)c1[N+](=O)[O-]	0.5	-3.7	-4.2	-1.0	.
N#CC1=C(N)Oc2cc(N)ccc2C1c1ccccc1F (stereo not given)	-1.1	-0.1	31.0	-4.0	.
CCOC(=O)c1ccc2c(c1)nc(SCC(=O)c1ccco1)n2CC	4.5	-28.8	-23.9	-1.0	27.9
COc1ccc2nc(NC(=O)c3sc4nc(C)cc(C)c4c3N)sc2c1	9.4	-113.9	-118.6	14.7	73.9*
CCOc1cc(/C=N/N=C(N)N)ccc1OCc1ccc(Cl)cc1	.	.	.	.	108.5*
CCOC(=O)c1[nH]c(CSc2nnc(-c3ccc(OC)cc3)o2)c(C(=O)OCC)c1C	11.1	1.1	17.2	-2.1	70.1*
Nc1nc(NCc2ccco2)nc(Nc2ccccc2)c1[N+](=O)[O-]	-1.6	-3.0	6.3	2.3	20.2
COc1cc(NC(=O)c2ccco2)ccc1NC(=O)C(C)C	-2.0	16.2	-18.3	2.2	80.0*
NS(=O)(=O)c1cc(Cl)c(NC(=O)COC(=O)c2ccccn2)c(Cl)c1	0.2	10.6	-0.6	1.6	.
CCCc1ccc(C(=O)NNc2ccc(F)cc2)cc1	3.7	-6.9	5.5	0.6	-0.9
CCSc1n[nH]c2nc3c(c(=O)n12)C1(CCCC1)Cc1ccccc1-3	-2.3	-0.3	-18.2	-4.0	87.9*

Source: PubChem BioAssay
